Our source for the Ki, inhibition and Ratio Ki values is ChEMBL document CHEMBL4480374, “Methoxy substituted 2-benzylidene-1-indanone derivatives as A1 and/or A2A AR antagonists for the potential treatment of neurological conditions” (Medchemcomm, 2019).

A word on the Ki: it is a measure of affinity in units of concentration, obtained from inhibition or displacement. As usually defined, the inhibition is the change of the read-out against control, counted positive when it falls.

For assay [1], the target named is T1, Adenosine receptor A1 (Rattus norvegicus, UniProt P25099).
T1 sequence (P25099 whole entry): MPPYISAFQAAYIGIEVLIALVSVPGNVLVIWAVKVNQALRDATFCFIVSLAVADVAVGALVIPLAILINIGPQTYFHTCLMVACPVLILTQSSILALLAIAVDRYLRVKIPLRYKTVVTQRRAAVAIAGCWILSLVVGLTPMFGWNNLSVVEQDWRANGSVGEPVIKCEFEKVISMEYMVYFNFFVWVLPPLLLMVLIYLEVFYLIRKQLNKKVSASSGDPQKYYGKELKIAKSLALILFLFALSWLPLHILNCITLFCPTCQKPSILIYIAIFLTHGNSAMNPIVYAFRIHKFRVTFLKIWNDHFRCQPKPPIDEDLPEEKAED
Description: Displacement of [3H]DPCPX from adenosine A1 receptor in rat brain membranes by radioligand competition assay. The format is cell membranes.

Assay [2] addresses T2, Adenosine receptor A2a (Rattus norvegicus, UniProt P30543). Description: Displacement of [3H]NECA from adenosine A2A receptor in rat striatal membranes by radioligand competition assay. The format is cell membranes, Striatum, Membrane.
The target in assay [3] is T3, Adenosine receptor A1 (Rattus norvegicus) (UniProt P25099).
T3 sequence (whole entry): T1 sequence (P25099 whole entry)
As to the kind of experiment: Displacement of [3H]DPCPX from adenosine A1 receptor in rat brain membranes at 100 uM by radioligand competition assay relative to control. It counts as cell membranes. In a few lines: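 Percentage displacement of radioligand recorded at the maximum tested concentration, 100 μM. Nonspecific binding defined with 100 μM CPA.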
Background: Loss of bound radioactivity is the signal in a displacement assay; it reports binding, not function.

Assay [4] has as its target Adenosine receptor A2a (Rattus norvegicus) (UniProt P30543). As to the kind of experiment: Displacement of [3H]NECA from adenosine A2A receptor in rat striatal membranes at 100 uM by radioligand competition assay relative to control. It counts as cell membranes. As to conditions: Striatum, Membrane. A digest of the protocol: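 Rat striatal membranes, [3H]NECA at 4 nM (Kd = 15.3 nM) with CPA added to minimise A1 binding. Percentage radioligand displacement recorded at the highest tested concentration, 100 μM. Nonspecific binding defined with 100 μM CPA.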

For assay [5], the target named is T2, Adenosine receptor A2a. Description: Antagonist activity at rat adenosine A2A receptor. A digest of the protocol:
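Competition binding at A2A in rat striatal membranes with [3H]NECA (4 nM; Kd = 15.3 nM), with CPA present to limit [3H]NECA binding to A1. Nonspecific binding defined with 100 μM CPA (final). Ki derived from IC50 of sigmoidal dose-response curves of specific binding vs log concentration. Triplicate incubations, mean ± SEM.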

Another assay is filed under the species Rattus norvegicus. Description: Selectivity index, ratio of Ki for adenosine A1 receptor in rat brain membranes to Ki for adenosine A2A receptor in rat striatal membranes. The format is cell membranes. In a few lines: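 Selectivity index calculated as the ratio A1 Ki / A2A Ki. […] A2A Ki measured by [3H]NECA (4 nM, with CPA) competition in rat striatal membranes. Ki values are triplicate means.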

The target in assay [6] is T1, Adenosine receptor A1. Description: Antagonist activity at rat adenosine A1 receptor.
Assay [7] deals with T1, Adenosine receptor A1. As to the kind of experiment: Displacement of [3H]DPCPX from adenosine A1 receptor in rat brain membranes in presence of GTP by radioligand competition assay. It counts as cell membranes.
In assay [8] the target is T3, Adenosine receptor A1 (Rattus norvegicus). Description: Selectivity index, ratio of Ki for adenosine A1 receptor in rat brain membranes in presence of GTP to Ki for adenosine A1 receptor in rat brain membranes in absence of GTP. It counts as cell membranes. In a few lines: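 Both determined by [3H]DPCPX (0.1 nM) competition in rat whole brain membranes, nonspecific binding by 10 μM unlabelled DPCPX. A shift of about 1 is taken as antagonism.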

Chain of Adenosine receptor A2a (Rattus norvegicus) (P30543 whole entry): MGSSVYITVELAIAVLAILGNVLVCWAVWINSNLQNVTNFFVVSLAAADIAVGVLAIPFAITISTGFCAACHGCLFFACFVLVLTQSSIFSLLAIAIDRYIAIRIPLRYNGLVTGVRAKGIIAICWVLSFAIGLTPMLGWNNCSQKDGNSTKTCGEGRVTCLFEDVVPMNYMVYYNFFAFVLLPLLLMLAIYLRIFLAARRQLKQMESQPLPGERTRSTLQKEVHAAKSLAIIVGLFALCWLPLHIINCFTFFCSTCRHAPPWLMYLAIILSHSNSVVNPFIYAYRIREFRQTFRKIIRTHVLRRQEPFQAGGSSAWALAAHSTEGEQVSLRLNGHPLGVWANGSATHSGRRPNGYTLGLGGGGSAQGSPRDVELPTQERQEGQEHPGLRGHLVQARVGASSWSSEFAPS
T2 sequence (P30543 whole entry): as above

Take `O=C1/C(=C/c2cccc(O)c2)CCc2c(O)cccc21`: the figures for the Ki on Adenosine receptor A1 [1] and on Adenosine receptor A2a [2] were 1.62 µM and 5.46 µM, respectively.

For `COc1cccc2c1C/C(=C\c1ccc(N(C)C)cc1)C2=O`, the Ki at Adenosine receptor A1 [1] and on Adenosine receptor A2a [2] was greater than 100 µM each time. Moreover, the inhibition in [3] was found to be 52%; in assay [4], 23%.

Take `O=C1/C(=C/c2ccc(O)c(O)c2)Cc2cc3c(cc21)OCO3`: the Ki on Adenosine receptor A1 [1] was greater than 100 µM; on Adenosine receptor A2a [2], 1.07 µM. In [3], the inhibition amounted to 70%.

As for `COc1ccc2c(c1)C/C(=C\c1ccccc1)C2=O`, the Ki on Adenosine receptor A1 [1] and on Adenosine receptor A2a [2] was greater than 100 µM in each case. The inhibition is 42% in assay [3] and 82% in assay [4].

Compound `O=C1/C(=C/c2ccc(O)cc2)Oc2cc(O)ccc21` returned a Ki at Adenosine receptor A2a [5] greater than 100 µM.

Turning to `COc1cccc2c1C/C(=C\c1ccc(O)cc1)C2=O`, the Ki at Adenosine receptor A1 [1] and at Adenosine receptor A2a [2] was greater than 100 µM each time. The inhibition in assay [3] was 31%; in assay [4], 65%.

For the compound `COc1cccc2c1C/C(=C\c1ccc(O)c(O)c1)C2=O`, the values for the Ki at Adenosine receptor A1 [1] and at Adenosine receptor A2a [2] were 0.042 µM and 0.078 µM, respectively. For the same compound, the Ratio Ki in the assay filed under Rattus norvegicus came to 0.5.

As for `COc1cccc2c1CCC2=O`, the Ki on Adenosine receptor A1 [1] and at Adenosine receptor A2a [2] was greater than 100 µM in each case. Besides, the inhibition in assay [3] stood at 78%; in assay [4], 72%.

For the compound `O=C1/C(=C/c2ccc(O)c(O)c2)Oc2c1ccc(O)c2O`, the Ki at Adenosine receptor A1 [6] was determined as 3.47 µM; on Adenosine receptor A2a [5] it was 9.35 µM.

Regarding `O=C1/C(=C/c2ccc(O)c(O)c2)Cc2c(O)cccc21`, the Ki was 0.435 µM at Adenosine receptor A1 [1], 0.903 µM at Adenosine receptor A2a [2] and 0.339 µM at Adenosine receptor A1 [7]. For the same compound, the Ratio Ki amounted to 0.5 in the assay listed under Rattus norvegicus and 0.9 in [8].

As to `COc1cccc2c1C/C(=C\c1cccc(O)c1)C2=O`, the Ki on Adenosine receptor A1 [1] amounted to 0.041 µM; at Adenosine receptor A2a [2], 0.097 µM; on Adenosine receptor A1 [7], 0.06 µM. In addition, the Ratio Ki came out at 0.4 in the assay filed under Rattus norvegicus and 1.46 in [8].

In the case of `COc1cccc2c1C/C(=C\c1ccccc1)C2=O`, the Ki was 1.65 µM at Adenosine receptor A1 [1] and greater than 100 µM on Adenosine receptor A2a [2]. In assay [4], this compound came in with an inhibition of 62%.

In the case of `COc1ccc2c(c1)C/C(=C\c1ccc(O)c(O)c1)C2=O`, the Ki stood at 3.28 µM at Adenosine receptor A1 [1] and 6.32 µM at Adenosine receptor A2a [2]. Also, the Ratio Ki in the assay filed under Rattus norvegicus amounted to 0.5.

Take `COc1cc(OC)c(OC)cc1/C=C1\Cc2c(OC)cccc2C1=O`: the Ki at Adenosine receptor A1 [1] and at Adenosine receptor A2a [2] was greater than 100 µM each time. The inhibition in assay [3] is 46%; in [4], 29%.

Turning to `COc1cc2c(cc1OC)C(=O)/C(=C/c1ccc(O)c(O)c1)C2`, the results for the inhibition constant (Ki) on Adenosine receptor A1 [1] and at Adenosine receptor A2a [2] were 4.29 µM and 18 µM, respectively. In the assay filed under Rattus norvegicus, the Ratio Ki was 0.2.

Turning to `COc1ccc2c(c1)C/C(=C\c1ccc(N(C)C)cc1)C2=O`, the Ki on Adenosine receptor A1 [1] and at Adenosine receptor A2a [2] was greater than 100 µM in each case. Further, the inhibition was found to be 64% in assay [3] and 47% in assay [4].

As to `OC[C@H]1O[C@@H](n2cnc3c(NC4CCCC4)ncnc32)[C@H](O)[C@@H]1O` [N6-CYCLOPENTYLADENOSINE], on Adenosine receptor A2a [2], the affinity, expressed as Ki, was 0.163 µM.

For `CN(C)c1ccc(/C=C2\Cc3ccccc3C2=O)cc1`, the Ki at Adenosine receptor A1 [1] and at Adenosine receptor A2a [2] was greater than 100 µM throughout. In addition, the inhibition in assay [3] is 51%; in assay [4], 65%.
